Data set [1] is described as follows: Stability in rat hepatocytes assessed as compound remaining incubated for 60 mins under shaking condition by LC-MS/MS analysis. It counts as ADME, cell-based, Hepatocyte. The following applies: read-out: Stability. The method in brief: (§1)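 Human and rat hepatocytes exposed to compound; percent parent remaining reported.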
Data set [2] is described as follows: Stability in human hepatocytes assessed as compound remaining incubated for 60 mins under shaking condition by LC-MS/MS analysis. It counts as ADME, cell-based, Hepatocyte. Conditions: read-out: Stability. Summed up: as §1
Data set [3] addresses T1, C-C chemokine receptor type 4 (Homo sapiens, UniProt P51679).
T1 sequence (P51679 whole entry): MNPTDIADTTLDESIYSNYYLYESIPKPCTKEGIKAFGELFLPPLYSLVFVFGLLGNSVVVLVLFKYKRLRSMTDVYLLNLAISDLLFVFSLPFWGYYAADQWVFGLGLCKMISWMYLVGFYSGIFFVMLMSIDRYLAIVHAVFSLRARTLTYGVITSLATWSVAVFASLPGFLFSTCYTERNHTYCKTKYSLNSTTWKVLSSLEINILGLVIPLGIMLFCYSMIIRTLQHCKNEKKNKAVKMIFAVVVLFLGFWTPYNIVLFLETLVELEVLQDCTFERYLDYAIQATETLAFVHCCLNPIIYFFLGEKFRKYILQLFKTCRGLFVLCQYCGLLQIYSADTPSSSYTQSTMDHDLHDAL
Briefly: Antagonist activity at human CCR4 expressed in rat chem-5 cells assessed as inhibition of CCL22-induced calcium flux measured at 2.5 secs time interval for 45 secs by fluorescence assay. In kind it is functional, cell-based. The method in brief: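 Calcium flux functional readout of CCR4 antagonism, run without serum; IC50 reported.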
In general terms: Calcium assays in cells follow changes in intracellular calcium, usually with a dye or a luminescent sensor.

Data set [4] is described as follows: Hepatic clearance in rat at 0.5 mg/kg, iv. It counts as ADME, organism-based. The following applies: in vivo.
Data set [5] is described as follows: AUCinfinity in rat at 0.5 mg/kg, iv. The following applies: in vivo. Also noted: dose 0.5 mg/kg, route intravenous, time infinity. In kind it is ADME, organism-based.
Data set [6] is described as follows: Bioavailability in rat. In kind it is ADME, organism-based. Conditions: in vivo.
The nature of data set [7]: Bioavailability in mouse. It counts as ADME, organism-based. Conditions: in vivo.
Data set [8] in a line: Half-life in mouse. In kind it is ADME, organism-based. The following applies: in vivo.
A short description of data set [9]: Oral bioavailability in rat at 2 mg/kg, po. It counts as ADME, organism-based. Conditions: in vivo.
Data set [10] is described as follows: Oral bioavailability in dog at 2 mg/kg, po. In kind it is ADME, organism-based, Canis lupus familiaris. The following applies: in vivo. Summed up: (§2)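 Cross-species PK (dog, cynomolgus monkey): 0.5 mg/kg IV or 2 mg/kg PO; three animals per group.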
Data set [11] has as its system Mus musculus. In words: Inhibition of anti-CD3/CD28-stimulated B6-Foxp3 GFP positive mouse T-reg cell migration into tumor of mouse Pan02 cells implanted in C57BL/6 mouse assessed as decrease in number of GFP positive T-reg cells in tumor at 30 mg/kg, po qd treated 24 hrs prior to T-reg cell addition followed by compound dosing for subsequent 4 days and measured on day 6 by flow cytometry relative to control. It counts as functional. Conditions: C57BL/6, Pan02, po. Summed up:
(§3)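 Pan02 pancreatic tumor-bearing mice dosed QD for 6 days at 10 or 30 mg/kg. GFP+ induced Treg, made from naive CD4+ T cells of Foxp3-GFP transgenic mice, injected 24 h after first dose. GFP+ Treg counted in tumor and spleen versus vehicle group; plasma level taken 24 h after last dose; one-way ANOVA.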
(A flow cytometer gives signals particle by particle.)

The nature of data set [12]: Volume of distribution at steady state in mouse. In kind it is ADME, organism-based. The following applies: in vivo, read-out: Vdss.
Data set [13] addresses Cytochrome P450 2D6 (Homo sapiens, UniProt P10635). Briefly: Inhibition of CYP2D6 (unknown origin). In kind it is ADME. The method in brief:
(§4)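 CYP inhibition tested against 1A2, 2C9, 2C19, 2D6 and 3A4; IC50 in μM.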

For data set [14], the system named is Mus musculus. In words: Inhibition of anti-CD3/CD28-stimulated B6-Foxp3 GFP positive mouse T-reg cell migration into tumor of mouse Pan02 cells implanted in po dosed C57BL/6 mouse assessed as decrease in number of GFP positive T-reg cells in tumor treated 24 hrs prior to T-reg cell addition followed by daily compound dosing for subsequent 4 days and measured on day 6 by flow cytometry. In kind it is functional, organism-based. The method in brief:
as §3

Data set [15] can be described thus: Terminal half-life in cynomolgus monkey at 0.5 mg/kg, iv. Conditions: in vivo, read-out: beta t1/2 (converted). In kind it is ADME, organism-based, Macaca fascicularis. Summed up:
as §2

For data set [16], the target named is Cytochrome P450 2C9 (Homo sapiens, UniProt P11712). Briefly: Inhibition of CYP2C9 (unknown origin). In kind it is ADME. The method in brief:
as §4

A short description of data set [17]: Terminal half-life in rat at 0.5 mg/kg, iv. In kind it is ADME, organism-based. Conditions: in vivo, read-out: beta t1/2 (converted).
A short description of data set [18]: Clearance in mouse. The following applies: in vivo. In kind it is ADME, organism-based.
Data set [19] can be described thus: Terminal half-life in dog at 0.5 mg/kg, iv. In kind it is ADME, organism-based, Canis lupus familiaris. Conditions: in vivo, read-out: beta t1/2 (converted). The method in brief: as §2
A short description of data set [20]: Volume of distribution at steady state in rat at 0.5 mg/kg, iv or 2 mg/kg, po. It counts as ADME, organism-based. Conditions: in vivo, read-out: Vdss.
Data set [21] can be described thus: AUC(0 to infinity) in rat at 2 mg/kg, po. In kind it is ADME, organism-based. Conditions: in vivo. Also noted: dose 2 mg/kg, route oral, time infinity.
A short description of data set [22]: Hepatic clearance in rat at 0.5 mg/kg, iv or 2 mg/kg, po. In kind it is ADME, organism-based. The following applies: in vivo.
A short description of data set [23]: Oral bioavailability in cynomolgus monkey at 2 mg/kg, po. It counts as ADME, organism-based, Macaca fascicularis. The following applies: in vivo. The method in brief:
as §2

Data set [24] addresses Cytochrome P450 3A4 (Homo sapiens, UniProt P08684). Briefly: Inhibition of CYP3A4 (unknown origin). It counts as ADME. The method in brief:
as §4

In data set [25] the target is Cytochrome P450 2C19 (Homo sapiens, UniProt P33261). In words: Inhibition of CYP2C19 (unknown origin). It counts as ADME. Summed up:
as §4

The nature of data set [26]: Hepatic clearance in dog at 0.5 mg/kg, iv or 2 mg/kg, po. Conditions: in vivo. In kind it is ADME, organism-based, Canis lupus familiaris. Summed up: as §2
A short description of data set [27]: Terminal half-life in rat at 0.5 mg/kg, iv or 2 mg/kg, po. It counts as ADME, organism-based. Conditions: in vivo, read-out: beta t1/2 (converted).
Data set [28] deals with T2, Cytochrome P450 1A2 (Homo sapiens, UniProt P05177).
T2 sequence (P05177 whole entry): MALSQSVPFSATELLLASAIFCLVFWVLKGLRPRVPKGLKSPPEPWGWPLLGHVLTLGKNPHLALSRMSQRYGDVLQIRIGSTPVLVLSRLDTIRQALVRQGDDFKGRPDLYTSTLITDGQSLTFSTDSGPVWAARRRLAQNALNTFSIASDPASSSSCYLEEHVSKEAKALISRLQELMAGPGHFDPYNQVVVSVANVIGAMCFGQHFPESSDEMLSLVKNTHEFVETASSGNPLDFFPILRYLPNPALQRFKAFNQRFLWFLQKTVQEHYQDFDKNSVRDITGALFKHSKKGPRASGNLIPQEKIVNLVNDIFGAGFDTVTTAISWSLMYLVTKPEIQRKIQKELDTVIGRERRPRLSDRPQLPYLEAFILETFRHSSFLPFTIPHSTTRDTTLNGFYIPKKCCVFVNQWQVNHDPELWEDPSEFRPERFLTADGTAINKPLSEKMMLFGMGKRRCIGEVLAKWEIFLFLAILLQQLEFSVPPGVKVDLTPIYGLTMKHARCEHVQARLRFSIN
Briefly: Inhibition of CYP1A2 (unknown origin). In kind it is ADME. The method in brief:
as §4

Data set [29] in a line: Hepatic clearance in cynomolgus monkey at 0.5 mg/kg, iv or 2 mg/kg, po. The following applies: in vivo. In kind it is ADME, organism-based, Macaca fascicularis. Summed up: as §2

Cytochrome P450 2C9, sequence (P11712 whole entry): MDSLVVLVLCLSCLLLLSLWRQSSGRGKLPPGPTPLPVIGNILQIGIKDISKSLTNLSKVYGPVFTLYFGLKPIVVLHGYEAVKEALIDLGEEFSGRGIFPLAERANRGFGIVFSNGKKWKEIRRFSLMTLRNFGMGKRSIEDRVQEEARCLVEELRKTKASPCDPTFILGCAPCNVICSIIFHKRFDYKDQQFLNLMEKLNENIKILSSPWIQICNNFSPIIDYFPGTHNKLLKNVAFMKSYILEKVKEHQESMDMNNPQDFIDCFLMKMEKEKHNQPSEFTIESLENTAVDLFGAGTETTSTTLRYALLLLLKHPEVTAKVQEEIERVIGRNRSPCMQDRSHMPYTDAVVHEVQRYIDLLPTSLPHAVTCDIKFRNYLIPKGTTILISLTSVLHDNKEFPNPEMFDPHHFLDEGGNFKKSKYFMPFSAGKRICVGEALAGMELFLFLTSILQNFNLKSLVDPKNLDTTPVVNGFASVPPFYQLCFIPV
Cytochrome P450 2C19, sequence (P33261 whole entry): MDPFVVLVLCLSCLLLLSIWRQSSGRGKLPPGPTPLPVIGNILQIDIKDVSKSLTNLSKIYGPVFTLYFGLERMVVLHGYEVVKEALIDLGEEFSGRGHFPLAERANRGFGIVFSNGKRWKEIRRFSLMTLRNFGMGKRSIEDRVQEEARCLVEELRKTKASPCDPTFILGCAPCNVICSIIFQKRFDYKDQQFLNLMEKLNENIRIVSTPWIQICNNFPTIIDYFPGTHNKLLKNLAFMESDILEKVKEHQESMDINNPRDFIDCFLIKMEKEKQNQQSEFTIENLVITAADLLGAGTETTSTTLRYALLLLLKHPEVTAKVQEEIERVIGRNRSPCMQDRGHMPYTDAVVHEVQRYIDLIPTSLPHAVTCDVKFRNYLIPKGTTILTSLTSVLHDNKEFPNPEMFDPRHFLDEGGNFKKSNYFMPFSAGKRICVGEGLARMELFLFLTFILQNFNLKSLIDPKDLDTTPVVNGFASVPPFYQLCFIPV
Cytochrome P450 3A4, sequence (P08684 whole entry): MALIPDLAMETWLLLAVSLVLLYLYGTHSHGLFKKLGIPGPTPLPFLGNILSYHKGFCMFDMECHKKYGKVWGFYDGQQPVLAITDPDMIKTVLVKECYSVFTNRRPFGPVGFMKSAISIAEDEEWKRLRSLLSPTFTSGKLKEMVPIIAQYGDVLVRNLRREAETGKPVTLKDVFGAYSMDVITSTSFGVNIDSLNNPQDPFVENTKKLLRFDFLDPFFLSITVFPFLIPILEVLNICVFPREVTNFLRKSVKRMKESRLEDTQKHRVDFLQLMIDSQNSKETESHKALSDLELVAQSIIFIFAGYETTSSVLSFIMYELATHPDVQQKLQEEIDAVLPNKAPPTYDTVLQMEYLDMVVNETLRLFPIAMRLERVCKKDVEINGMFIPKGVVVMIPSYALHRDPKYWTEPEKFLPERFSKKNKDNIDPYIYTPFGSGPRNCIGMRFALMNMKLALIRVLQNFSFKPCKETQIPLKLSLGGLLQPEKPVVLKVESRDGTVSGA
Cytochrome P450 2D6, sequence (P10635 whole entry): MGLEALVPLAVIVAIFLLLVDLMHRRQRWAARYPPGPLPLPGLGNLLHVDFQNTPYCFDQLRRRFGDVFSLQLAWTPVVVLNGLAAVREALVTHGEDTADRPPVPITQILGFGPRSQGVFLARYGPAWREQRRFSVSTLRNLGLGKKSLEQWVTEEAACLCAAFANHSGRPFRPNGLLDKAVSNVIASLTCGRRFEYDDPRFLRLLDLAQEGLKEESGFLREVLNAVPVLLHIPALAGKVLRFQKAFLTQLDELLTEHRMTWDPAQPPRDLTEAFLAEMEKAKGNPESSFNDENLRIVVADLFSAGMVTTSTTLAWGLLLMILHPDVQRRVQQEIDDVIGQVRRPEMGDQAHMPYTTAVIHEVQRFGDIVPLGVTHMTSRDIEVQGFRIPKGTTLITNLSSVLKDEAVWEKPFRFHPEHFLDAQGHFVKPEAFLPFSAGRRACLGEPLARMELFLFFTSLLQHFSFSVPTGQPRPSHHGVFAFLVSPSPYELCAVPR

As to `Cc1nn([C@H](C)c2ccc(Cl)cc2Cl)c2nc(C3=CC[C@H](N4CCC[C@H]4CO)[C@H](C)C3)cnc12`, the remaining at 1 h in [1] came out at 35%; in data set [2] it was 99%. The IC50 in data set [3] was 36 nM.

`CC(c1ccc(Cl)cc1Cl)n1ncc2ncc(N3CCC(N4CCCCC4)CC3)nc21` (configuration not stated): the 50% inhibitory concentration (IC50) in [3] stood at 2580 nM.

`CC1CN(c2cnc3c(C#N)nn(C(C)c4ccc(Cl)cc4Cl)c3n2)CCC1N1CCCCC1` (configuration not stated) yielded a CLH in [4] of 101.7 mL/min/kg. The same compound registered an AUC(0-inf) in [5] of 82 ng·h/mL. Further, in data set [3], the IC50 came to 251 nM.

Take `Cc1nn([C@H](C)c2ccc(Cl)cc2Cl)c2nc(N3CC[C@H](N4CCC[C@H]4C(=O)O)[C@H](C)C3)cnc12`: in data set [3], the concentration for half-maximal inhibition (IC50) turned out to be 670 nM.

`Cc1nn([C@H](C)c2ccc(Cl)cc2Cl)c2nc(N3CC[C@H](N4CCC[C@H]4CCC(N)=O)[C@H](C)C3)cnc12`: in data set [3], the half-inhibitory concentration (IC50) came to 37 nM.

For the compound `C[C@@H]1CC(c2cnc3c(C#N)nn([C@H](C)c4ccc(Cl)cc4Cl)c3n2)=CC[C@@H]1N1CCC[C@H]1C(C)(C)O`, the half-maximal inhibitory concentration (IC50) in [3] was 384 nM.

Take `C[C@@H](Nc1cncc(C2=CCN(C(=O)[C@H]3CCCCN3)CC2)n1)c1ccc(Cl)cc1Cl`: in data set [6], the bioavailability is 7%. In data set [3], the concentration for half-maximal inhibition (IC50) came to 54 nM.

With `C[C@@H]1CC(c2cnc3c(C#N)nn([C@H](C)c4ccc(Cl)cc4Cl)c3n2)=CC[C@@H]1N1CCC[C@H]1CN`, the remaining at 1 h in data set [1] and in data set [2] was 100% throughout. In addition, in data set [3], the IC50 came out at 229 nM.

For `Cc1nn([C@H](C)c2ccc(Cl)cc2Cl)c2nc(N3CC[C@H](N4CCC[C@@H]4C)[C@H](C)C3)cnc12`, the half-inhibitory concentration (IC50) in data set [3] was found to be 172 nM.

For `C[C@@H]1CC(c2cnc3c(C#N)nn([C@H](C)c4ccc(Cl)cc4Cl)c3n2)=CC[C@@H]1N1CCC[C@H]1CO`, the bioavailability in [7] amounted to 26%; in [9], 28%; in data set [10] it was 75%; in data set [23], 30%. The half-life is 7.6 h in data set [8]; 9.9 h in data set [15]; 2.2 h in data set [17]; 16.4 h in [19]; 4.1 h in data set [27]. The remaining at 1 h in data set [1] is 32%; in [2], 81%. For the same compound, the inhibition in vivo at 30 mg/kg in data set [11] amounted to 100%. In addition, the values for the Vd in [12] and in [20] were 5.7 L/kg and 9.8 L/kg, respectively. For the same compound, the IC50 is over 10000 nM in data set [13]; over 10000 nM in data set [16]; over 10000 nM in data set [24]; over 10000 nM in data set [25]; over 10000 nM in [28]; 40 nM in data set [3]. Further, in [14], the inhibition result was “Dose-dependent effect”. The compound further returned a clearance in data set [18] of 12 mL/min/kg. Also, the area under the curve AUC(0-inf) in data set [21] amounted to 125 ng·h/mL. Also, the CLH in data set [22] was determined as 74.7 mL/min/kg; in data set [26] it was 10.7 mL/min/kg; in [29], 11.3 mL/min/kg.

Turning to `Cc1nn([C@H](C)c2ccc(Cl)cc2Cl)c2nc(N3CC[C@H](N4CCCC4)[C@H](C)C3)cnc12`, the IC50 in [3] is 69 nM.

Take `Cc1nn(C(C)c2ccc(Cl)cc2Cl)c2nc(N3CCC(N4CCCCC4)C(C)C3)cnc12` (configuration not stated): the CLH in data set [4] worked out at 38.3 mL/min/kg. In data set [5], this compound displayed an AUC(0-inf) of 217 ng·h/mL. The half-inhibitory concentration (IC50) in [3] was determined as 126 nM.

Regarding `Cc1nn([C@H](C)c2ccc(Cl)cc2Cl)c2nc(N3CC[C@H](N4CCC[C@H]4CCS(N)(=O)=O)[C@H](C)C3)cnc12`, the IC50 in [3] amounted to 32 nM.

Usually IC50 stands for the concentration at which inhibition is half-maximal. What is called AUC(0-inf) is the area under the concentration-time curve extrapolated to infinity. As a reminder, the bioavailability is dose-corrected exposure relative to a reference, in per cent. As a reminder, the inhibition in vivo is the relative decrease from the control value, in per cent. As usually defined, the clearance is the rate of elimination divided by the concentration.

Source of the values: ChEMBL document CHEMBL4364292, “Discovery of a Potent and Selective CCR4 Antagonist That Inhibits Treg Trafficking into the Tumor Microenvironment” (J Med Chem, 2019).
